According to PubChem BioAssay AID504347 (Broad Institute, 2011):
Active and inactive are the calls of the source.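 The calls were made as follows: active = fitted curve climbs past 10% caspase activation, relative to the positive control, at or below the top valid tested dose; inactive = the rest, including activity in the opposite direction.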

Test system: MEF A1-2A-BIM cells, caspase-3/7 luminescence
Assay: caspase-3/7 readout of A1 inhibition in A1-2A-BIM fibroblasts – cell-based, MEF A1-2A-BIM, luminescence, dry powder, set 4, dose response (AID 504347)
Settings: not given
Procedure, shortened: (§1)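 Evaluation: caspase activation from luminescence rise; Material: mouse embryonic fibroblasts co-expressing A1-2A-BIM construct; Input: 2500 cells per well; Technique: luminescence with DEVD-luciferin caspase-3/7 reagent, reduced-crosstalk aperture for some reads; Times: 3 h compound at 37 °C, 1 h reagent at RT; Medium: RPMI-1640, 10% FBS.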

Structure (SMILES)	AC10 [µM]
COCCn1c(=O)c([N+](=O)[O-])c(Sc2ccc(C)cc2)c2ccccc21	6.43
CCn1c(=O)c([N+](=O)[O-])c(Sc2ccc(C)cc2)c2ccccc21	15
O=c1c([N+](=O)[O-])c(Cl)c2ccccc2n1Cc1ccccc1	2.53
Cn1c(=O)c([N+](=O)[O-])c(-n2cnc3ccccc32)c2ccccc21	8.18
Cn1c(=O)c([N+](=O)[O-])c(Cl)c2ccccc21	0.96
O=C(COc1ccc(Cl)cc1Cl)NNc1nc(N2CCOCC2)nc(N2CCOCC2)n1	28.5
COCCn1c(=O)c(Sc2ccc(C)cc2)c(Sc2ccc(C)cc2)c2ccccc21	20.2
Cc1ccc(Sc2c([N+](=O)[O-])c(=O)n(Cc3ccccc3)c3ccccc23)cc1	17.8
O=c1[nH]c2ccccc2c(Cl)c1[N+](=O)[O-]	2.8

Test system: not listed separately
Assay: as above
Settings: MEF A1-2A-BIM cells, caspase-3/7 luminescence; at 35 µM (top of the series)
Procedure, shortened: as §1

Structure (SMILES)	caspase activation
Cc1ccc(Sc2c(Sc3ccc(C)cc3)c3ccccc3n(C)c2=O)cc1	-0.138% (inactive)
C/C(=N\Nc1nc(N2CCCCC2)nc(N2CCCCC2)n1)c1ccc(F)cc1	0.602% (inactive)
COc1ccc(CCNc2nc(N3CCOCC3)nc(N3CCOCC3)n2)cc1OC	4.68% (inactive)
